Data taken from ChEMBL document CHEMBL1129245, “N-heteroaryl-2-phenyl-3-(benzyloxy)piperidines: a novel class of potent orally active human NK1 antagonists” (J Med Chem, 1996).
Values belong to the molecule of their own block, whether it stands above or below them.

Experiments:
[1] = species: Oryctolagus cuniculus; assay: Displacement of [3H]diltiazem from rabbit skeletal muscle calcium channel at 30 uM; type: tissue-based; conditions: Muscle tissue
[2] = tested on: Cavia porcellus; assay: Inhibition of SP induced dermal guinea pig after peroral administration; type: functional; conditions: read-out: ID50 (the source's name)
Method in brief: (§1)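 Guinea pigs dosed orally with antagonist, then challenged 1 h later with intradermal substance P. Vascular leakage measured as extravasation of Evans blue dye. ID50 (mg/kg po) taken from dose-response data, 5-12 animals per data point.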

[3] = tested on: Rattus norvegicus; assay: Plasma concentration of 3 mg/kg iv after 0.25 hr in rats; type: ADME, organism-based; design: dose 3 mg/kg, route intravenous; conditions: in vivo
Method in brief: (§2)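 Rats given compound intravenously and orally in solution. Three rats per time point sampled for plasma drug levels. Pharmacokinetic parameters calculated from the plasma concentration–time data using standard equations. Data reported as mean ± SEM.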

[4] = tested on: Rattus norvegicus; assay: Plasma concentration of 3 mg/kg iv after 7 hr in rats; type: ADME, organism-based; design: dose 3 mg/kg, route intravenous; conditions: in vivo; method in brief: as §2
[5] = tested on: Cavia porcellus; assay: Inhibition of SP induced dermal extravasation in the guinea pig after peroral administration; type: functional; conditions: read-out: ID50 (the source's name)
Method in brief: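 Guinea pigs were dosed orally, then challenged with intradermal SP 1 h later. Vascular leakage was measured as Evans blue extravasation into the skin. Dose-response was run with 5-12 animals per point, and ID50 is reported in mg/kg po.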

[6] = tested on: Rhesus monkey; assay: Plasma concentration after 3 mg/kg intravenous dosing in Rhesus monkey at 0.5 hr; type: ADME, organism-based, Macaca mulatta; design: dose 3 mg/kg, route intravenous; conditions: in vivo
Method in brief: (§3)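 Rhesus monkeys dosed at 3 mg/kg in propylene glycol, intravenously and orally, n = 2 per data point. Plasma concentrations given as mean ± SEM, and pharmacokinetic parameters calculated with standard equations.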

[7] = tested on: Rattus norvegicus; assay: Plasma concentration of 3 mg/kg iv after 3h in rats; type: ADME, organism-based; design: dose 3 mg/kg, route intravenous; conditions: in vivo; method in brief: as §2
[8] = tested on: Rattus norvegicus; assay: Inhibition of […] of the rat after intravenous administration; type: functional; conditions: read-out: ID50 (the source's name)
Method in brief: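 Rats given test compound intravenously. Plasma extravasation in the dura mater measured, n = 8-10. ID50 reported in mg/kg iv.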

[9] = tested on: Rhesus monkey; assay: Plasma concentration after 3 mg/kg peroral dosing in Rhesus monkey at 0.167 hr; type: ADME, organism-based, Macaca mulatta; design: dose 3 mg/kg, route oral; conditions: in vivo, po; method in brief: as §3
[10] = tested on: Rattus norvegicus; assay: Plasma concentration after 3 mg/kg peroral dosing in rat at 0.25 hr in rats; type: ADME, organism-based; design: dose 3 mg/kg, route oral; conditions: in vivo, po
[11] = tested on: Rattus norvegicus; assay: Plasma concentration after 3 mg/kg peroral dosing in rat at 0.5 hr in rats; type: ADME, organism-based; design: dose 3 mg/kg, route oral; conditions: in vivo, po
[12] = tested on: Rattus norvegicus; assay: Plasma concentration of 3 mg/kg iv after 0.5 hr in rats; type: ADME, organism-based; design: dose 3 mg/kg, route intravenous; conditions: in vivo; method in brief: as §2
[13] = tested on: Rhesus monkey; assay: Plasma concentration after 3 mg/kg intravenous dosing in Rhesus monkey at 0.167 hr; type: ADME, organism-based, Macaca mulatta; design: dose 3 mg/kg, route intravenous; conditions: in vivo; method in brief: as §3
[14] = biological target: Substance-P receptor (Homo sapiens, UniProt P25103); assay: Displacement of [125 I]-Tyr8 SP from the cloned human Tachykinin receptor 1 expressed in CHO cells; type: cell-based
Chain of Substance-P receptor (P25103 whole entry): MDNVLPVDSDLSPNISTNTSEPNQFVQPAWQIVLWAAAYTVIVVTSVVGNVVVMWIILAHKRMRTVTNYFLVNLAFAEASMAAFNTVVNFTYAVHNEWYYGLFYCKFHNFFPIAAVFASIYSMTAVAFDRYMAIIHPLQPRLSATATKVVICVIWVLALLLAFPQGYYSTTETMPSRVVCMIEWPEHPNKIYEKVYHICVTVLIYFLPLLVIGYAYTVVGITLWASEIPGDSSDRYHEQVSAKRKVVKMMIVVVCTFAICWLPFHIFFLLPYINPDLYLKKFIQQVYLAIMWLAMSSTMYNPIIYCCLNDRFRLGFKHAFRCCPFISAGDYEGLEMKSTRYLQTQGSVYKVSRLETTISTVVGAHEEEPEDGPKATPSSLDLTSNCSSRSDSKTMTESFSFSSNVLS

[15] = tested on: Rattus norvegicus; assay: Plasma concentration of 3 mg/kg iv after 8 hr in rats; type: ADME, organism-based; design: dose 3 mg/kg, route intravenous; conditions: in vivo; method in brief: as §2
[16] = tested on: Rhesus monkey; assay: Plasma concentration after 3 mg/kg peroral dosing in Rhesus monkey at 8.0 hr; type: ADME, organism-based, Macaca mulatta; design: dose 3 mg/kg, route oral; conditions: in vivo, po; method in brief: as §3
[17] = tested on: Rhesus monkey; assay: Plasma concentration after 3 mg/kg intravenous dosing in Rhesus monkey at 6.0 hr; type: ADME, organism-based, Macaca mulatta; design: dose 3 mg/kg, route intravenous; conditions: in vivo; method in brief: as §3
[18] = tested on: Rhesus monkey; assay: Plasma concentration after 3 mg/kg peroral dosing in Rhesus monkey at 0.5 hr; type: ADME, organism-based, Macaca mulatta; design: dose 3 mg/kg, route oral; conditions: in vivo, po; method in brief: as §3
[19] = tested on: Rhesus monkey; assay: Plasma concentration after 3 mg/kg peroral dosing in Rhesus monkey at 6.0 hr; type: ADME, organism-based, Macaca mulatta; design: dose 3 mg/kg, route oral; conditions: in vivo, po; method in brief: as §3
[20] = tested on: Rattus norvegicus; assay: Plasma concentration of 3 mg/kg iv after 2 hr in rats; type: ADME, organism-based; design: dose 3 mg/kg, route intravenous; conditions: in vivo; method in brief: as §2
[21] = VD values expressed in (L/Kg) in Rhesus monkey; type: ADME, organism-based, Macaca mulatta; conditions: in vivo
Method in brief: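 Rhesus monkeys dosed at 3 mg/kg in propylene glycol, intravenously and orally, with n = 2 per data point. Pharmacokinetic parameters calculated from the plasma concentration data using standard equations. Values given as mean ± SEM.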

[22] = Bioavailability in rat; type: ADME, organism-based; conditions: in vivo
[23] = tested on: Rattus norvegicus; assay: Plasma concentration after 3 mg/kg peroral dosing in rat at 7.0 hr in rats; type: ADME, organism-based; design: dose 3 mg/kg, route oral; conditions: in vivo, po
[24] = tested on: Rattus norvegicus; assay: Plasma concentration of 3 mg/kg iv after 5 hr in rats; type: ADME, organism-based; design: dose 3 mg/kg, route intravenous; conditions: in vivo; method in brief: as §2
[25] = tested on: Rattus norvegicus; assay: Plasma concentration after 3 mg/kg peroral dosing in rat at 3.0 hh in rats; type: ADME, organism-based; design: dose 3 mg/kg, route oral; conditions: in vivo, po
[26] = tested on: Rattus norvegicus; assay: Plasma concentration of 3 mg/kg iv after 1 hr in rats; type: ADME, organism-based; design: dose 3 mg/kg, route intravenous; conditions: in vivo; method in brief: as §2
[27] = species: Oryctolagus cuniculus; assay: Displacement of [3H]diltiazem from rabbit skeletal muscle calcium channel; type: tissue-based; conditions: Muscle tissue
[28] = tested on: Rattus norvegicus; assay: Plasma concentration after 3 mg/kg peroral dosing in rat at 6.0 hr in rats; type: ADME, organism-based; design: dose 3 mg/kg, route oral; conditions: in vivo, po
[29] = tested on: Rhesus monkey; assay: Plasma concentration after 3 mg/kg intravenous dosing in Rhesus monkey at 2.0 hr; type: ADME, organism-based, Macaca mulatta; design: dose 3 mg/kg, route intravenous; conditions: in vivo; method in brief: as §3
[30] = tested on: Rattus norvegicus; assay: Plasma concentration after 3 mg/kg peroral dosing in rat at 0.083 hr in rats; type: ADME, organism-based; design: dose 3 mg/kg, route oral; conditions: in vivo, po
[31] = Bioavailability expressed as F% in Rhesus monkey; type: ADME, organism-based, Macaca mulatta; conditions: in vivo
[32] = Plasma clearance after intravenous administration dosing (3 mg/kg) in Rhesus monkey
[33] = tested on: Rhesus monkey; assay: Plasma concentration after 3 mg/kg peroral dosing in Rhesus monkey at 4.0h; type: ADME, organism-based, Macaca mulatta; design: dose 3 mg/kg, route oral; conditions: in vivo, po, 4 h; method in brief: as §3
[34] = tested on: Rattus norvegicus; assay: Plasma concentration after 3 mg/kg peroral dosing in rat at 5.0 hr in rats; type: ADME, organism-based; design: dose 3 mg/kg, route oral; conditions: in vivo, po
[35] = tested on: Rhesus monkey; assay: Plasma concentration after 3 mg/kg peroral dosing in Rhesus monkey at 2.0 hr; type: ADME, organism-based, Macaca mulatta; design: dose 3 mg/kg, route oral; conditions: in vivo, po; method in brief: as §3
[36] = Plasma clearance after intravenous administration dosing (3 mg/kg) in rat
[37] = tested on: Rattus norvegicus; assay: Plasma concentration of 3 mg/kg iv after 0.083 hr in rats; conditions: in vivo
[38] = VD values expressed in (L/Kg) in rat; type: ADME, organism-based; conditions: in vivo; method in brief: as §2
[39] = tested on: Rhesus monkey; assay: Plasma concentration after 3 mg/kg intravenous dosing in Rhesus monkey at 4.0h; type: ADME, organism-based, Macaca mulatta; design: dose 3 mg/kg, route intravenous; conditions: in vivo, 4 h; method in brief: as §3
[40] = tested on: Rattus norvegicus; assay: Plasma concentration of 3 mg/kg iv after 4 hr in rats; type: ADME, organism-based; design: dose 3 mg/kg, route intravenous; conditions: in vivo; method in brief: as §2
[41] = tested on: Rhesus monkey; assay: Plasma concentration after 3 mg/kg intravenous dosing in Rhesus monkey at 1.0 hr; type: ADME, organism-based, Macaca mulatta; design: dose 3 mg/kg, route intravenous; conditions: in vivo; method in brief: as §3
[42] = tested on: Rattus norvegicus; assay: Plasma concentration after 3 mg/kg peroral dosing in rat at 8.0 hr in rats; type: ADME, organism-based; design: dose 3 mg/kg, route oral; conditions: in vivo, po
[43] = tested on: Mustela putorius furo; assay: Effects on […] and vomiting response in ferrets induced by 10 mg/kg iv dose of cisplatin; type: functional
Method in brief: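 Ferrets given cisplatin 10 mg/kg iv to induce retching and vomiting. Test compound given iv; response observed over a 4 h period, n = 6-8 per group.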

[44] = tested on: Rhesus monkey; assay: Plasma concentration after 3 mg/kg intravenous dosing in Rhesus monkey at 8.0 hr; type: ADME, organism-based, Macaca mulatta; design: dose 3 mg/kg, route intravenous; conditions: in vivo; method in brief: as §3
[45] = tested on: Rattus norvegicus; assay: Plasma concentration after 3 mg/kg peroral dosing in rat at 1.0 hr in rats; type: ADME, organism-based; design: dose 3 mg/kg, route oral; conditions: in vivo, po
[46] = tested on: Rattus norvegicus; assay: Plasma concentration of 3 mg/kg iv after 6 hr in rats; type: ADME, organism-based; design: dose 3 mg/kg, route intravenous; conditions: in vivo; method in brief: as §2
[47] = tested on: Rattus norvegicus; assay: Plasma concentration after 3 mg/kg peroral dosing in rat at 2.0 hr in rats; type: ADME, organism-based; design: dose 3 mg/kg, route oral; conditions: in vivo, po
[48] = tested on: Rattus norvegicus; assay: Plasma concentration after 3 mg/kg peroral dosing in rat at 4.0h in rats; type: ADME, organism-based; design: dose 3 mg/kg, route oral; conditions: in vivo, po, 4 h
[49] = tested on: Rhesus monkey; assay: Plasma concentration after 3 mg/kg peroral dosing in Rhesus monkey at 1.0 hr; type: ADME, organism-based, Macaca mulatta; design: dose 3 mg/kg, route oral; conditions: in vivo, po; method in brief: as §3
[50] = tested on: Cavia porcellus; assay: Inhibition of SP- induced dermal guinea pig after peroral administration; type: functional; conditions: read-out: ID50 (the source's name); method in brief: as §1

Binding affinity [1]: 16%
SMILES: NC(=O)CN1CCC[C@H](OCc2cc(C(F)(F)F)cc(C(F)(F)F)c2)[C@@H]1c1ccccc1
ED50 [2]: 0.8 mg/kg

Concentration [3]: 244 ng/mL
Concentration [4]: < 5 ng/mL
Concentration [6]: 5020 ng/mL
Concentration [7]: 52 ng/mL
Concentration [9]: 20 ng/mL
Concentration [10]: 29 ng/mL
Concentration [11]: 70 ng/mL
Concentration [12]: 291 ng/mL
Concentration [13]: 5240 ng/mL
IC50 [14]: 0.05 nM
Concentration [15]: < 5 ng/mL
Concentration [16]: 500 ng/mL
Concentration [17]: 1220 ng/mL
Concentration [18]: 50 ng/mL
Concentration [19]: 580 ng/mL
Concentration [20]: 135 ng/mL
Vd [21]: 0.55 L/kg
bioavailability [22]: 46%
Concentration [23]: < 5 ng/mL
Concentration [24]: 21 ng/mL
Concentration [25]: 65 ng/mL
Concentration [26]: 203 ng/mL
Binding affinity [27]: 12.6 µM
Concentration [28]: 12 ng/mL
Concentration [29]: 3080 ng/mL
Concentration [30]: 11 ng/mL
bioavailability [31]: 23.7%
clearance [32]: 2.4 mL/min/kg
Concentration [33]: 520 ng/mL
Concentration [34]: 25 ng/mL
Concentration [35]: 150 ng/mL
clearance [36]: 73 mL/min/kg
Concentration [37]: 599 ng/mL
Vd [38]: 6.5 L/kg
Concentration [39]: 1980 ng/mL
Concentration [40]: 30 ng/mL
Concentration [41]: 3660 ng/mL
Concentration [42]: < 5 ng/mL
Concentration [44]: 720 ng/mL
Concentration [45]: 45 ng/mL
Concentration [46]: 9 ng/mL
Concentration [47]: 94 ng/mL
Concentration [48]: 41 ng/mL
Concentration [49]: 80 ng/mL
SMILES: O=c1[nH]nc(CN2CCC[C@H](OCc3cc(C(F)(F)F)cc(C(F)(F)F)c3)[C@@H]2c2ccccc2)[nH]1
ED50 [5]: 0.037 mg/kg
ED50 [8]: 0.028 mg/kg
ID90 [43]: 1 mg/kg

IC50 [14]: 36 nM
SMILES: FC(F)(F)c1cc(CO[C@H]2CCCN(Cc3ccco3)[C@H]2c2ccccc2)cc(C(F)(F)F)c1

Binding affinity [27]: > 100 µM
SMILES: FC(F)(F)c1cc(CO[C@H]2CCCN(Cc3nc[nH]n3)[C@H]2c2ccccc2)cc(C(F)(F)F)c1
ED50 [8]: 0.008 mg/kg
ED50 [50]: 0.4 mg/kg
